Source: ChEMBL document CHEMBL4431364, “Discovery and synthetic optimization of a novel scaffold for hydrophobic tunnel-targeted autotaxin inhibition” (Bioorg Med Chem, 2016)
pIC50: −log10 of the molar value.

Experiments:
Autotaxin [1] = target: T1, Autotaxin (Homo sapiens, UniProt Q13822); experiment: Inhibition of C-terminal FLAG tagged human recombinant ATX expressed in insect sf9 cells using FS-3 as substrate measured every 2 mins for 60 mins by FRET assay
Summary of the method: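 Dose response over 0.03 to 30 μM compound, 10 nM human FLAG-fusion ATX, 1 μM FS-3 in pH 8.0 Tris/BSA assay buffer. Fluorescence at 485/520 nm every 2 min for 60 min at 37 °C, normalized to no-ATX and no-compound controls. IC50 by non-linear regression. Triplicate.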

Autotaxin [2] = target: T1, Autotaxin; experiment: Inhibition of C-terminal FLAG tagged human recombinant ATX expressed in insect sf9 cells at 10 uM using FS-3 as substrate measured every 2 mins for 60 mins by FRET assay
Summary of the method: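 10 μM compound with 10 nM human FLAG-fusion ATX in pH 8.0 Tris buffer (30 μM BSA, 1 mM CaCl2, 1 mM MgCl2, 5 mM KCl, 140 mM NaCl) and 1 μM FS-3. Fluorescence at ex 485/em 520 nm read every 2 min for 60 min at 37 °C. Normalized to no-ATX (0%) and ATX without compound (100%). Triplicate.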

Autotaxin [3] = target: T1, Autotaxin; experiment: Inhibition of C-terminal FLAG tagged human recombinant ATX expressed in insect sf9 cells at 10 uM using pNP-TMP as substrate measured every 2 mins for 60 mins by absorbance

CC(=O)OC1(C(=O)COC(=O)c2ccco2)CC2CCC3C4C=CC(=O)CC4(C)CCC3C2(C)C1 (stereo unspecified)
pIC50 (Autotaxin [1]): 5.24
inhibition (Autotaxin [2]): 59.6 to 59.7%

O=C(COc1cccc(F)c1)N1CCN(c2ccccc2[N+](=O)[O-])CC1
inhibition (Autotaxin [2]): 39.5%
inhibition (Autotaxin [3]): 18.2%

O=C(COc1ccc(C(F)(F)F)cc1)N1CCN(c2ccc([N+](=O)[O-])cc2)CC1
pIC50 (Autotaxin [1]): 5.09
inhibition (Autotaxin [2]): 50.2%
inhibition (Autotaxin [3]): 26.6%

O=C(COc1ccccc1C(F)(F)F)N1CCN(c2ccc([N+](=O)[O-])cc2)CC1
pIC50 (Autotaxin [1]): 5.04
inhibition (Autotaxin [2]): 54.6%
inhibition (Autotaxin [3]): -3.7%

O=C(COc1ccc(Cl)cc1)N1CCN(c2cccc([N+](=O)[O-])c2)CC1
pIC50 (Autotaxin [1]): 5.27
inhibition (Autotaxin [2]): 62.6%
inhibition (Autotaxin [3]): 23.8%

O=C(O)c1ccccc1N1CCN(C(=O)COc2ccccc2F)CC1
inhibition (Autotaxin [2]): -7.6%
inhibition (Autotaxin [3]): -5.7%

O=C(O)c1cccc(N2CCN(C(=O)COc3cccc(F)c3)CC2)c1
pIC50 (Autotaxin [1]): 5.05
inhibition (Autotaxin [2]): 55.2%
inhibition (Autotaxin [3]): 30.2%

O=C(O)c1cccc(N2CCN(C(=O)COc3ccc(F)cc3)CC2)c1
pIC50 (Autotaxin [1]): 5.34
inhibition (Autotaxin [2]): 58.1%
inhibition (Autotaxin [3]): 41.1%

O=C(COc1cccc(Cl)c1)N1CCN(c2cccc([N+](=O)[O-])c2)CC1
pIC50 (Autotaxin [1]): 5.24
inhibition (Autotaxin [2]): 62.4%
inhibition (Autotaxin [3]): 17.1%

O=C(COc1cccc(Cl)c1)N1CCN(c2ccccc2[N+](=O)[O-])CC1
inhibition (Autotaxin [2]): 42.7%
inhibition (Autotaxin [3]): 24.9%

O=C(O)c1ccc(N2CCN(C(=O)COc3cccc(Cl)c3)CC2)cc1
pIC50 (Autotaxin [1]): 5.19
inhibition (Autotaxin [2]): 56%
inhibition (Autotaxin [3]): 6.8%

O=C(O)c1ccc(N2CCN(C(=O)COc3ccc(F)cc3)CC2)cc1
inhibition (Autotaxin [2]): 0.9%
inhibition (Autotaxin [3]): -6.5%

O=C(COc1ccccc1C(F)(F)F)N1CCN(c2cccc([N+](=O)[O-])c2)CC1
pIC50 (Autotaxin [1]): 5.17
inhibition (Autotaxin [2]): 56.4%
inhibition (Autotaxin [3]): 7.7%

O=C(COc1ccccc1C(F)(F)F)N1CCN(c2ccccc2[N+](=O)[O-])CC1
pIC50 (Autotaxin [1]): 4.94
inhibition (Autotaxin [2]): 50%
inhibition (Autotaxin [3]): 38.2%

O=C(O)c1ccccc1N1CCN(C(=O)COc2cccc(F)c2)CC1
inhibition (Autotaxin [2]): -5.5%
inhibition (Autotaxin [3]): -4.8%

O=C(O)c1ccc(N2CCN(C(=O)COc3ccc(Cl)cc3)CC2)cc1
pIC50 (Autotaxin [1]): 5.39
inhibition (Autotaxin [2]): 50.8%
inhibition (Autotaxin [3]): 19.6%

O=C(O)c1cccc(N2CCN(C(=O)COc3ccc(C(F)(F)F)cc3)CC2)c1
pIC50 (Autotaxin [1]): 5.12
inhibition (Autotaxin [2]): 65%
inhibition (Autotaxin [3]): 31.6%

O=C(COc1cccc(C(F)(F)F)c1)N1CCN(c2ccc([N+](=O)[O-])cc2)CC1
pIC50 (Autotaxin [1]): 5.31
inhibition (Autotaxin [2]): 63.3%
inhibition (Autotaxin [3]): 4.1%

O=C(COc1cccc(Cl)c1)N1CCN(c2ccc([N+](=O)[O-])cc2)CC1
pIC50 (Autotaxin [1]): 5.34
inhibition (Autotaxin [2]): 70.6%
inhibition (Autotaxin [3]): 15.6%

O=C(O)c1ccc(N2CCN(C(=O)COc3ccccc3Cl)CC2)cc1
inhibition (Autotaxin [2]): 27.6%
inhibition (Autotaxin [3]): 7.3%

O=C(O)c1ccccc1N1CCN(C(=O)COc2cccc(C(F)(F)F)c2)CC1
inhibition (Autotaxin [2]): 41.3%
inhibition (Autotaxin [3]): -3.5%

O=C(O)c1ccccc1N1CCN(C(=O)COc2cccc(Cl)c2)CC1
inhibition (Autotaxin [2]): 24.4%
inhibition (Autotaxin [3]): -3.3%

O=C(O)c1ccc(N2CCN(C(=O)COc3ccc(C(F)(F)F)cc3)CC2)cc1
inhibition (Autotaxin [2]): 46%
inhibition (Autotaxin [3]): 7.9%

O=C(O)c1ccc(N2CCN(C(=O)COc3cc(Cl)cc(Cl)c3)CC2)cc1
inhibition (Autotaxin [2]): 46.7%
inhibition (Autotaxin [3]): 27.8%

CCCCCCCCCCCCCC(=O)NC(CCC(=O)O)C(=O)O (stereo unspecified)
pIC50 (Autotaxin [1]): 5.22
inhibition (Autotaxin [2]): 54.1%
inhibition (Autotaxin [3]): -6.9%

O=C(COc1cccc(F)c1)N1CCN(c2cccc([N+](=O)[O-])c2)CC1
pIC50 (Autotaxin [1]): 5.21
inhibition (Autotaxin [2]): 59.8%
inhibition (Autotaxin [3]): 13.3%

COc1ccc2c(c1)C(NCc1cc(OC)c(OC)cc1N)CCO2 (stereo unspecified)
pIC50 (Autotaxin [1]): 5.18
inhibition (Autotaxin [2]): 48%
inhibition (Autotaxin [3]): 7.5%

O=C(COc1ccccc1Cl)N1CCN(c2cccc([N+](=O)[O-])c2)CC1
inhibition (Autotaxin [2]): 41.9%
inhibition (Autotaxin [3]): 4.9%

O=C(O)c1cccc(N2CCN(C(=O)COc3ccccc3C(F)(F)F)CC2)c1
pIC50 (Autotaxin [1]): 5.09
inhibition (Autotaxin [2]): 51.5%
inhibition (Autotaxin [3]): 23.7%

O=C1N=C(Nc2ccccc2)SC1Cc1ccc(-c2cccc(Br)c2)o1 (stereo unspecified)
inhibition (Autotaxin [2]): -0.74%

O=C(COc1cccc(C(F)(F)F)c1)N1CCN(c2ccccc2[N+](=O)[O-])CC1
inhibition (Autotaxin [2]): 49.2%
inhibition (Autotaxin [3]): 35.4%

O=C(O)c1ccccc1N1CCN(C(=O)COc2ccc(Cl)cc2Cl)CC1
inhibition (Autotaxin [2]): 27.6%
inhibition (Autotaxin [3]): -7.9%

Cn1ncc2c(Cl)nc(-c3cc4cc([N+](=O)[O-])ccc4o3)nc21
inhibition (Autotaxin [2]): -0.99%

O=C(O)c1cccc(N2CCN(C(=O)COc3ccccc3F)CC2)c1
inhibition (Autotaxin [2]): 10.8%
inhibition (Autotaxin [3]): 10.9%

O=c1/c(=C/C=C/c2ccc([N+](=O)[O-])o2)sc2nc3ccccc3n12
inhibition (Autotaxin [2]): 5.82%

COc1ccc(C2OCC3OC(OC)C(O)C(O)C3O2)cc1OCc1ccccc1 (stereo unspecified)
inhibition (Autotaxin [2]): -4.83%

CC(C)CC1C(=O)NC(C)CN1C(=O)c1ccc(-c2ccccc2)cc1 (stereo unspecified)
inhibition (Autotaxin [2]): 32.8%

O=C(COc1ccc(Cl)cc1)N1CCN(c2ccccc2[N+](=O)[O-])CC1
pIC50 (Autotaxin [1]): 5.09
inhibition (Autotaxin [2]): 59.1%
inhibition (Autotaxin [3]): 38%

O=C(O)c1ccc(N2CCN(C(=O)COc3ccccc3C(F)(F)F)CC2)cc1
inhibition (Autotaxin [2]): 10.9%
inhibition (Autotaxin [3]): -0.8%

O=C(O)c1ccccc1N1CCN(C(=O)COc2ccc(F)cc2)CC1
inhibition (Autotaxin [2]): 11.5%
inhibition (Autotaxin [3]): -7.2%

O=C(O)c1ccccc1N1CCN(C(=O)COc2ccccc2C(F)(F)F)CC1
inhibition (Autotaxin [2]): 17.3%
inhibition (Autotaxin [3]): 4.6%

CCCCC(CC)C(=O)Nc1nnc(C2CCCCC2)s1 (stereo unspecified)
inhibition (Autotaxin [2]): 7.68%

O=C(COc1ccc(F)cc1)N1CCN(c2ccccc2[N+](=O)[O-])CC1
inhibition (Autotaxin [2]): 42.4%
inhibition (Autotaxin [3]): 19.9%

Cc1cc(NC(=O)CSc2nc3sc4c(c3c(=O)[nH]2)CCC(C)C4)no1 (stereo unspecified)
inhibition (Autotaxin [2]): 11%

O=C(COc1cccc(C(F)(F)F)c1)N1CCN(c2cccc([N+](=O)[O-])c2)CC1
pIC50 (Autotaxin [1]): 5.34
inhibition (Autotaxin [2]): 61.9%
inhibition (Autotaxin [3]): 14.3%

O=C(COc1ccc(Cl)cc1Cl)N1CCN(c2ccccc2[N+](=O)[O-])CC1
pIC50 (Autotaxin [1]): 5.39
inhibition (Autotaxin [2]): 69.8%
inhibition (Autotaxin [3]): 37.1%

COc1ccc(/C(N)=N/OC(=O)COc2ccc(C(C)(C)C)cc2Br)cc1OC
inhibition (Autotaxin [2]): 6.68%

O=C(O)c1ccc(N2CCN(C(=O)COc3ccc(Cl)cc3Cl)CC2)cc1
inhibition (Autotaxin [2]): 23.9%
inhibition (Autotaxin [3]): 9.7%

Cc1oc(C(C)(C)C)cc1C(=O)NCCNC(=O)c1cc(C(C)(C)C)oc1C
inhibition (Autotaxin [2]): 7.68%

COc1ccc2oc(C(=O)NCCNC(=O)C3C(C=C(C)C)C3(C)C)cc2c1 (stereo unspecified)
inhibition (Autotaxin [2]): 25.5%

O=C(COc1ccc(F)cc1)N1CCN(c2cccc([N+](=O)[O-])c2)CC1
inhibition (Autotaxin [2]): 48.1%
inhibition (Autotaxin [3]): 8.9%

COc1cc(C(=O)Nc2ccc(C(C)=O)cc2)c(Br)c(OC)c1OC
inhibition (Autotaxin [2]): 16.9%

CCc1nc(C)cc(NCC(=O)C2(O)CC3(C)CCC4C5C=CC(=O)C=C5CCC45C3C25)c1O (stereo unspecified)
inhibition (Autotaxin [2]): 17.5%

CCc1ccc2c(c1)c1nnc(SCC(=O)Nc3nnc(C(C)C)s3)nc1n2C
inhibition (Autotaxin [2]): 21.7%

CC1=NC(c2cccc(C)c2)C(O)=C1/C=C1/C(=O)N(c2ccc(C)cc2C)N=C1C (stereo unspecified)
inhibition (Autotaxin [2]): 10.5%

Cc1nc(N2CCN(c3ccccc3F)CC2)c2c(C)c(C)sc2n1
inhibition (Autotaxin [2]): -2.48%

O=C(Nc1ccccc1)N1CC(O)C(N2CCN(Cc3ccccc3)CC2)C1 (stereo unspecified)
inhibition (Autotaxin [2]): 2.55%

Cc1cc(NC(=O)CSc2nc3sc4c(c3c(=O)[nH]2)CCC(C(C)(C)C)C4)no1 (stereo unspecified)
inhibition (Autotaxin [2]): 15.4%

CCc1cc2c(cc(C(=O)NCCc3ccc(OC)c(OC)c3)n2C)s1
inhibition (Autotaxin [2]): 35.1%

O=C(O)c1ccccc1N1CCN(C(=O)COc2ccccc2Cl)CC1
inhibition (Autotaxin [2]): 12.1%
inhibition (Autotaxin [3]): 1.7%

O=C(O)c1ccccc1N1CCN(C(=O)COc2ccc(Cl)cc2)CC1
pIC50 (Autotaxin [1]): 5.22
inhibition (Autotaxin [2]): 74.5%
inhibition (Autotaxin [3]): 32.1%

O=C(CCCc1ccc([N+](=O)[O-])cc1)N1CCN(c2ccccc2F)CC1
inhibition (Autotaxin [2]): 25.6%

Cc1c(Br)cc(C(=O)OCC(=O)c2ccccc2)c(C)c1C
inhibition (Autotaxin [2]): 6.54%

N#C/C(=C\c1ccc(-c2cc([N+](=O)[O-])ccc2Cl)o1)C(=O)Nc1ccccc1C(=O)O
inhibition (Autotaxin [2]): 3.59%

CCOc1ccc(N2C(=O)/C(=C\c3sccc3C)C(C(=O)OC)=C2C)cc1
inhibition (Autotaxin [2]): 4.09%

O=S(=O)(c1ccc(OC(F)(F)F)cc1)N1CCC(N2CCN(c3ccccc3F)CC2)CC1
inhibition (Autotaxin [2]): 8.43%

O=C(COc1ccccc1F)N1CCN(c2ccccc2[N+](=O)[O-])CC1
inhibition (Autotaxin [2]): 25.6%
inhibition (Autotaxin [3]): -1.8%

O=C(O)c1cccc(N2CCN(C(=O)COc3ccccc3Cl)CC2)c1
inhibition (Autotaxin [2]): 42%
inhibition (Autotaxin [3]): 11.5%

O=C(COc1ccc(F)cc1)N1CCN(c2ccc([N+](=O)[O-])cc2)CC1
pIC50 (Autotaxin [1]): 5.19
inhibition (Autotaxin [2]): 65.4%

O=C(COc1cccc(F)c1)N1CCN(c2ccc([N+](=O)[O-])cc2)CC1
pIC50 (Autotaxin [1]): 5.18
inhibition (Autotaxin [2]): 63%

CCCCCCCCCCCC[N+](C)(C)CC(O)C(O)C(O)C(O)CO (stereo unspecified)
inhibition (Autotaxin [2]): 36.7%

Cn1ncc(Cl)c1C(=O)NC1CCC(C(C)(C)C)CC1 (stereo unspecified)
inhibition (Autotaxin [2]): 15%

Cn1ncc2c1ncn1nc(-c3ccc(Cn4cc(Cl)cn4)o3)nc21
inhibition (Autotaxin [2]): -1.86%

Cc1ccc2cc(C#N)c(N3CCCN(C(=O)c4ccc(F)cc4F)CC3)nc2c1
inhibition (Autotaxin [2]): 46.4%

CCC(C)c1ccc(OCC(=O)Nc2cc(OC)c(OC)cc2C(=O)O)cc1 (stereo unspecified)
inhibition (Autotaxin [2]): -8.29%

CN(C)CCCCN(CCCN(C)C)Cc1cccc2ccccc12
inhibition (Autotaxin [2]): 36.2%

O=C(COc1ccccc1Cl)N1CCN(c2ccccc2[N+](=O)[O-])CC1
inhibition (Autotaxin [2]): 47.1%
inhibition (Autotaxin [3]): 18.7%
